Results pooled from the literature.
≈ marks a conversion by molar mass, not a printed value.

SMILES	organism	test	system	conditions	quantity	result
CC(=O)OC[C@@]1(C)[C@H]2CC[C@@H]3CN(Cc4ccc([N+](=O)[O-])cc4)[C@@H](C4=CCOC4=O)C[C@H]3[C@]2(C)CC[C@H]1OC(C)=O	unidentified human coronavirus	cytopathic effect	MRC5	25 µM, 72 h	inhibition	44.6%
CCOC(=O)C=c1[nH]c(=O)c(=Cc2cn(-c3ccccc3)nc2-c2ccccc2)s1	Acinetobacter baumannii	microbial growth, well diffusion	–	100000 µg/mL	inhibition zone	12 mm
CC(=O)OC[C@@]1(C)[C@H]2CC[C@@H]3CN(CCC(C)C)[C@@H](C4=CCOC4=O)C[C@H]3[C@]2(C)CC[C@H]1OC(C)=O	unidentified human coronavirus	cytopathic effect	MRC5	25 µM, 72 h	inhibition	105%
CCOC(=O)c1cc(C#N)c(=O)n(NS(=O)(=O)c2ccc(C)cc2)c1N	Enterovirus B	plaque formation	BGM, B4	–	IC50	90 mg/L
CCCCCCC/C=C/C(=O)N1C(=O)/C(=C(\O)C2CCNCC2)C(=O)C1CC(C)C (stereo not drawn)	Proteus mirabilis	microbial growth	ATCC25933	–	MIC	200 mg/L (≈ 478 µM)
CCOC(=O)c1c(N)csc1-c1cn(-c2ccccc2)nc1-c1ccc(C)cc1	Acinetobacter baumannii	microbial growth, well diffusion	–	100000 µg/mL	inhibition zone	29 mm
Nc1nc(N)c2ncn([C@H]3O[C@H](CO)[C@@H](F)[C@@H]3F)c2n1	Hepatitis C virus	viral replication, inhibitor	Huh-7	replicon	EC90	> 10000 nM
Cc1c(NN=C2SC(CC#N)=NC2=O)c(=O)n(-c2ccccc2)n1C	Acinetobacter baumannii	microbial growth, well diffusion	–	100000 µg/mL	inhibition zone	15 mm
COc1cc(O)c(CC=C(C)C)c(O)c1C(=O)/C=C/c1ccc(O)cc1	Leishmania tarentolae	parasite growth, resazurin	–	48 h, promastigote	IC50	780 nM
CCOC(=O)N[C@@H](CC(C)C)C(=O)N1CCC[C@@H]1C(=O)Nc1ccc(C#CC#Cc2ccc(NC(=O)[C@H]3CCCN3C(=O)[C@H](CC(C)C)NC(=O)OCC)cc2)cc1	Hepatitis C virus	viral replication, inhibitor, luciferase	Huh-5-2, GETYPE1B	72 h, replicon	EC50	5630 nM
CC(C)CN1C[C@H]2CC[C@@H]3[C@]4(C)COC(C)(C)O[C@@H]4CC[C@@]3(C)[C@@H]2C[C@@H]1C1=CCOC1=O	unidentified human coronavirus	cytopathic effect	MRC5	25 µM, 72 h	inhibition	28.6%
C/C(=C\c1ccc(C#N)cc1)C(=O)Nc1ccc(C(=O)N[C@@H](CC(N)=O)C(=O)Nc2ccc(C(=O)Nc3ccc(C(=O)Nc4ccc(C(=O)O)cc4)c(O)c3OC(C)C)cc2)cc1	Proteus mirabilis	microbial growth	DSM4479	–	MIC	> 64 mg/L
CC(=O)OC[C@@]1(C)[C@H]2CC[C@@H]3CN(Cc4ccc(C(C)(C)C)cc4)[C@@H](C4=CCOC4=O)C[C@H]3[C@]2(C)CC[C@H]1OC(C)=O	unidentified human coronavirus	cytopathic effect	MRC5	25 µM, 72 h	inhibition	94.1%
CC(C)(O/N=C(\C(=O)N[C@@H]1C(=O)N2C(C(=O)[O-])=C(C[n+]3ccccc3)CS[C@H]12)c1csc(N)n1)C(=O)O	Acinetobacter baumannii	microbial growth, disc diffusion	–	10 µg/disc, clinical isolate	inhibition zone	6 mm
CC(C)Oc1c(NC(=O)c2ccc(NC(=O)[C@H](CC(N)=O)NC(=O)c3ccc(NC(=O)c4ccc(C#N)cn4)cc3)cc2)ccc(C(=O)Nc2ccc(C(=O)O)cc2)c1O	Proteus mirabilis	microbial growth	DSM4479	–	MIC	4 mg/L (≈ 4.92 µM)
Cc1c(NN=C2SC(C(C#N)=Cc3ccc(Cl)cc3)=NC2=O)c(=O)n(-c2ccccc2)n1C	Acinetobacter baumannii	microbial growth, well diffusion	–	100000 µg/mL	inhibition zone	13 mm
[N-]=[N+]=Nc1nc(N=[N+]=[N-])c2ncn([C@@H]3O[C@H](COC(=O)c4ccccc4)[C@@H](F)[C@@H]3F)c2n1	Hepatitis C virus	viral replication, inhibitor	Huh-7	replicon	EC90	> 10000 nM
CCOC(=O)N[C@H](C(=O)N1CCC[C@H]1C(=O)Nc1cccc(C#CC#Cc2cccc(NC(=O)[C@@H]3CCCN3C(=O)[C@@H](NC(=O)OCC)[C@@H](C)CC)c2)c1)[C@H](C)CC	Hepatitis C virus	viral replication, inhibitor, luciferase	Huh-5-2, GETYPE1B	72 h, replicon	EC50	392 nM
COC(=O)N[C@H](C(=O)N1CCC[C@H]1c1ncc(-c2ccc(-c3ccc(-c4cnc([C@@H]5CCCN5C(=O)[C@@H](NC(=O)OC)C(C)C)[nH]4)cc3)cc2)[nH]1)C(C)C	Hepatitis C virus	viral replication, inhibitor	HEK-293T, GETYPE2A	replicon	EC50	0.0035 nM
Nc1nc(NS(=O)(=O)c2ccccc2)nc(-c2ccc(F)cc2)c1-c1nc2ccccc2s1	Enterovirus B	plaque formation	BGM, B4	–	IC50	93 mg/L
COC(=O)N[C@H](C(=O)N1CCC[C@H]1C(=O)Nc1ccc(C#CC#Cc2ccc(NC(=O)[C@@H]3CCCN3C(=O)[C@@H](NC(=O)OC)C(C)C)cc2)cc1)C(C)C	Hepatitis C virus	viral replication, inhibitor, luciferase	Huh-5-2, GETYPE1B	72 h, replicon	EC50	10 nM
Cc1cn([C@H]2C[C@H](N=[N+]=[N-])[C@@H](CO)O2)c(=O)[nH]c1=O	Hepatitis C virus	viral replication, inhibitor	Huh-7	replicon	EC50	> 10000 nM
C[C@@]12COCO[C@@H]1CC[C@]1(C)[C@@H]2CC[C@@H]2CN(Cc3ccccc3)[C@@H](C3=CCOC3=O)C[C@H]21	unidentified human coronavirus	cytopathic effect	MRC5	25 µM, 72 h	inhibition	9.5%

SMILES	organism	test	system	conditions	quantity	result
O=C(OC[C@H]1O[C@H](n2cnc3c(Cl)nc(Cl)nc32)[C@@H](F)[C@@H]1F)c1ccccc1	Hepatitis C virus	viral replication, inhibitor	Huh-7	replicon	EC50	< 10000 nM
CCOC(=O)N[C@@H](C(=O)N1CCC[C@H]1C(=O)Nc1ccc(C#CC#Cc2ccc(NC(=O)[C@@H]3CCCN3C(=O)[C@H](NC(=O)OCC)C(C)C)cc2)cc1)C(C)C	Hepatitis C virus	viral replication, inhibitor, luciferase	Huh-5-2, GETYPE1B	72 h, replicon	EC50	267 nM
C/C(O)=C1\C(=O)C(CC(C)C)N(C(=O)C=Cc2ccccc2)C1=O (stereo not drawn)	Proteus mirabilis	microbial growth	ATCC25933	–	MIC	> 200 mg/L
Cc1ccc(C(=O)CNc2nc(NS(=O)(=O)c3ccccc3)ncc2-c2nc3ccccc3s2)cc1	Enterovirus B	plaque formation	BGM, B4	–	IC50	90 mg/L
CCCCCCC/C=C/C(=O)N1C(=O)/C(=C(/C)O)C(=O)C1CCCCN (stereo not drawn)	Proteus mirabilis	microbial growth	ATCC25933	–	MIC	> 200 mg/L
Nc1nc2c(ncn2[C@@H]2O[C@H](CO)[C@@H](F)[C@@H]2F)c(=O)[nH]1	Hepatitis C virus	viral replication, inhibitor	Huh-7	replicon	EC50	> 10000 nM
CC1(C)OC[C@@]2(C)[C@H]3CC[C@@H]4CN(Cc5ccc(C(C)(C)C)cc5)[C@@H](C5=CCOC5=O)C[C@H]4[C@]3(C)CC[C@H]2O1	unidentified human coronavirus	cytopathic effect	MRC5	25 µM, 72 h	inhibition	103%
CCCCCCC/C=C/C(=O)N1C(=O)/C(=C(\O)c2ccccc2)C(=O)C1CC(C)C (stereo not drawn)	Proteus mirabilis	microbial growth	ATCC25933	–	MIC	> 200 mg/L
C[C@@]1(O)[C@H](O)[C@@H](CO)O[C@H]1n1ccc(N)nc1=O	Hepatitis C virus	viral replication, inhibitor	Huh-7	replicon	EC50	1800 nM
CC1(C)OC[C@@]2(C)[C@H]3CC[C@@H]4CN(Cc5ccc(I)cc5)[C@@H](C5=CCOC5=O)C[C@H]4[C@]3(C)CC[C@H]2O1	unidentified human coronavirus	cytopathic effect	MRC5	25 µM, 72 h	inhibition	87.2%
N#CC(=Cc1ccc([N+](=O)[O-])cc1)C1=NC(=O)C(=Cc2cn(-c3ccccc3)nc2-c2ccccc2)S1	Acinetobacter baumannii	microbial growth, well diffusion	–	100000 µg/mL	inhibition zone	19 mm
CC(=O)OC[C@@]1(C)[C@H]2CC[C@@H]3CN(Cc4cccs4)[C@@H](C4=CCOC4=O)C[C@H]3[C@]2(C)CC[C@H]1OC(C)=O	unidentified human coronavirus	cytopathic effect	MRC5	25 µM, 72 h	inhibition	31.2%
CCCCCCC/C=C/C(=O)N1C(=O)/C(=C(\O)c2ccc(OCOCCOC)cc2)C(=O)C1CC(C)C (stereo not drawn)	Proteus mirabilis	microbial growth	ATCC25933	–	MIC	> 200 mg/L
COC(=O)N[C@H](C(=O)N1CCC[C@H]1C(=O)Nc1cccc(C#CC#Cc2cccc(NC(=O)[C@@H]3CCCN3C(=O)[C@@H](NC(=O)OC)C(C)C)c2)c1)C(C)C	Hepatitis C virus	viral replication, inhibitor, luciferase	GETYPE3A	replicon	EC50	9500 nM
Nc1nc(Cl)c2ncn([C@@H]3O[C@H](COC(=O)c4ccccc4)[C@@H](F)[C@@H]3F)c2n1	Hepatitis C virus	viral replication, inhibitor	Huh-7	replicon	EC50	4700 nM
Nc1nc(NS(=O)(=O)c2ccccc2)nc(-c2ccc(Cl)cc2)c1-c1nc2ccccc2s1	Enterovirus B	plaque formation	BGM, B4	–	IC50	91 mg/L
CCOC(=O)N[C@@H](C(=O)N1CCC[C@H]1C(=O)Nc1cccc(C#CC#Cc2cccc(NC(=O)[C@@H]3CCCN3C(=O)[C@H](NC(=O)OCC)C(C)C)c2)c1)C(C)C	Hepatitis C virus	viral replication, inhibitor, luciferase	Huh-5-2, GETYPE1B	72 h, replicon	EC50	70 nM
O=[N+]([O-])c1ccc(O)c2ncccc12	Acinetobacter baumannii	microbial growth	19606	–	IC50	560 nM
CCOC(=O)N[C@@H](CC(C)C)C(=O)N1CCC[C@H]1C(=O)Nc1cccc(C#CC#Cc2cccc(NC(=O)[C@@H]3CCCN3C(=O)[C@H](CC(C)C)NC(=O)OCC)c2)c1	Hepatitis C virus	viral replication, inhibitor, luciferase	GETYPE4A	replicon	EC50	40.9 nM
O=C(Nc1ccccc1-c1ccc(F)c(F)c1)c1nccnc1C(F)(F)F	Venturia nashicola	microbial growth	–	–	EC50	0.8 mg/L
N#CC(=Cc1cn(-c2ccccc2)nc1-c1ccccc1)C1=NC(=O)CS1	Acinetobacter baumannii	microbial killing, broth dilution	–	–	MBC	0.5 mg/L (≈ 1.35 µM)
CCCCOC(=O)N[C@H](C(=O)N1CCC[C@H]1C(=O)Nc1cccc(C#CC#Cc2cccc(NC(=O)[C@@H]3CCCN3C(=O)[C@@H](NC(=O)OCCCC)[C@@H](C)CC)c2)c1)[C@H](C)CC	Hepatitis C virus	viral replication, inhibitor, luciferase	Huh-5-2, GETYPE1B	72 h, replicon	EC50	> 10000 nM
